Data published in ChEMBL document CHEMBL4406900, “Synthesis and antidepressant-like activity of novel alkoxy-piperidine derivatives targeting SSRI/5-HT1A/5-HT7” (Bioorg Med Chem Lett, 2019).
pIC50, pKi: −log10 of the molar value.

Experiments:
[1] = Clearance in human liver microsomes at 1 uM in presence of NADPH generating system measured for 10 to 90 mins by LC-MS/MS analysis; type: ADME, Microsome; details: read-out: CLH
Method in brief: (§1)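 Metabolic stability in rat or human liver microsomes, reported as t1/2 (min) and intrinsic clearance CL (µL/min/mg).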

[2] = biological target: T1, 5-hydroxytryptamine receptor 1A (Homo sapiens) (UniProt P08908); assay: Displacement of [3H]-8-OH-DPAT from 5HT1A receptor (unknown origin) expressed in HEK293 cells membranes at 1 uM incubated for 60 mins by scintillation counting method relative to control; type: cell membranes
T1 sequence (whole entry): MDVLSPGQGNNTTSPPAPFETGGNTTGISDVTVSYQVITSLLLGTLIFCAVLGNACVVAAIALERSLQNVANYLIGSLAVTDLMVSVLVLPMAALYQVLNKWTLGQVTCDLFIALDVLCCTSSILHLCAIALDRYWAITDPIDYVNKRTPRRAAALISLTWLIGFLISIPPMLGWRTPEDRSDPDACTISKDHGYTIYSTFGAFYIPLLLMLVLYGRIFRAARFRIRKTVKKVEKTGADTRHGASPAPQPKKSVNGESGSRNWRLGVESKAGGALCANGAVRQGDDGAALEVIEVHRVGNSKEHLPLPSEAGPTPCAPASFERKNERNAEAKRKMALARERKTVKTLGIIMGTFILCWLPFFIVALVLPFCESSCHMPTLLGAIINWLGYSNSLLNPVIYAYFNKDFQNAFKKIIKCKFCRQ

[3] = biological target: T2, 5-hydroxytryptamine receptor 7 (Homo sapiens, UniProt P34969); assay: Displacement of [3H]-LSD from 5HT7 receptor (unknown origin) expressed in CHO cell membranes at 1 uM incubated for 120 mins by scintillation counting method relative to control
Method in brief: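 Single-concentration radioligand displacement on receptor-expressing cell membrane homogenates: [3H]-8-OH-DPAT with HEK-293 membranes for 5-HT1A, [3H]-LSD with CHO membranes for 5-HT7. Values are given as inhibition ratio (%).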

[4] = biological target: Sodium-dependent serotonin transporter (Rattus norvegicus) (UniProt P31652); assay: Inhibition of rat synaptosomes 5HT transporter assessed as reduction in [3H]serotonin reuptake at 1 uM incubated for 15 mins by scintillation counting method relative to control; type: subcellular
Method in brief: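 Rat brain synaptosomes; inhibition of [3H]-5-HT incorporation through the serotonin uptake transporter at a single concentration, expressed as inhibition ratio (%).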

[5] = biological target: T3, 5-hydroxytryptamine receptor 1A (Homo sapiens, UniProt P08908); assay: Displacement of [3H]-8-OH-DPAT from 5HT1A receptor (unknown origin) expressed in HEK293 cells membranes incubated for 60 mins by scintillation counting method; type: cell membranes
T3 sequence (P08908 whole entry): T1 sequence (whole entry)

[6] = biological target: T2, 5-hydroxytryptamine receptor 7; assay: Displacement of [3H]-LSD from 5HT7 receptor (unknown origin) expressed in CHO cell membranes incubated for 120 mins by scintillation counting method
Method in brief: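 For 5-HT7, [3H]-LSD displacement binding was run on CHO cell membrane homogenates. Ki came from 8 concentrations, each tested in duplicate.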

[7] = biological target: Sodium-dependent serotonin transporter (Rattus norvegicus, UniProt P31652); assay: Inhibition of rat synaptosomes 5HT transporter assessed as reduction in [3H]serotonin reuptake incubated for 15 mins by scintillation counting method; type: subcellular
Method in brief: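 Serotonin uptake transporter assay: inhibition of [3H]-5-HT incorporation into rat brain synaptosomes. IC50 was derived from 8 concentrations, each in duplicate.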

[8] = Half life in rat liver microsomes at 1 uM in presence of NADPH generating system measured for 10 to 90 mins by LC-MS/MS analysis; type: ADME, Microsome; method in brief: as §1
[9] = Clearance in rat liver microsomes at 1 uM in presence of NADPH generating system measured for 10 to 90 mins by LC-MS/MS analysis; type: ADME, Microsome; details: read-out: CLH; method in brief: as §1
[10] = Half life in human liver microsomes at 1 uM in presence of NADPH generating system measured for 10 to 90 mins by LC-MS/MS analysis; type: ADME, Microsome; method in brief: as §1
[11] = test system: Mus musculus; assay: Antidepressant activity in mouse assessed as decrease in immobility time at 10 mg/kg, po administrated for daily for 7 days measured 1 hr post last dose by forced swim test relative to control; type: functional; design: scale not given: the % may be the effect or the level left
Method in brief: (§2)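 Male mice, repeated oral dosing at 10, 20 or 40 mg/kg/day for 7 days. Immobility time was scored in the forced swim test. n = 10 per group, mean ± SEM, compared with a vehicle group (*P < 0.05, **P < 0.01).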

[12] = test system: Mus musculus; assay: Antidepressant activity in mouse assessed as decrease in immobility time at 20 mg/kg, po administrated for daily for 7 days measured 1 hr post last dose by forced swim test relative to control; type: functional; design: scale not given: the % may be the effect or the level left; method in brief: as §2
[13] = test system: Mus musculus; assay: Antidepressant activity in mouse assessed as decrease in immobility time at 40 mg/kg, po administrated for daily for 7 days measured 1 hr post last dose by forced swim test relative to control; type: functional; design: scale not given: the % may be the effect or the level left; method in brief: as §2
[14] = test system: Mus musculus; assay: Antidepressant activity in mouse assessed as decrease in immobility time at 10 mg/kg, po administrated for daily for 7 days measured 1 hr post last dose by tail suspension test relative to control; type: functional; design: scale not given: the % may be the effect or the level left
Method in brief: (§3)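 Tail suspension test in male mice after 7 days of repeated PO dosing at 10, 20 or 40 mg/kg/day. Immobility time was recorded with n = 10 per group, given as mean ± SEM and tested against vehicle (*P < 0.05, **P < 0.01).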

[15] = test system: Mus musculus; assay: Antidepressant activity in mouse assessed as decrease in immobility time at 20 mg/kg, po administrated for daily for 7 days measured 1 hr post last dose by tail suspension test relative to control; type: functional; design: scale not given: the % may be the effect or the level left; method in brief: as §3
[16] = test system: Mus musculus; assay: Antidepressant activity in mouse assessed as decrease in immobility time at […], po administrated for daily for 7 days measured 1 hr post last dose by tail suspension test relative to control; type: functional; design: scale not given: the % may be the effect or the level left

Sequence of Sodium-dependent serotonin transporter (Rattus norvegicus) (P31652 whole entry): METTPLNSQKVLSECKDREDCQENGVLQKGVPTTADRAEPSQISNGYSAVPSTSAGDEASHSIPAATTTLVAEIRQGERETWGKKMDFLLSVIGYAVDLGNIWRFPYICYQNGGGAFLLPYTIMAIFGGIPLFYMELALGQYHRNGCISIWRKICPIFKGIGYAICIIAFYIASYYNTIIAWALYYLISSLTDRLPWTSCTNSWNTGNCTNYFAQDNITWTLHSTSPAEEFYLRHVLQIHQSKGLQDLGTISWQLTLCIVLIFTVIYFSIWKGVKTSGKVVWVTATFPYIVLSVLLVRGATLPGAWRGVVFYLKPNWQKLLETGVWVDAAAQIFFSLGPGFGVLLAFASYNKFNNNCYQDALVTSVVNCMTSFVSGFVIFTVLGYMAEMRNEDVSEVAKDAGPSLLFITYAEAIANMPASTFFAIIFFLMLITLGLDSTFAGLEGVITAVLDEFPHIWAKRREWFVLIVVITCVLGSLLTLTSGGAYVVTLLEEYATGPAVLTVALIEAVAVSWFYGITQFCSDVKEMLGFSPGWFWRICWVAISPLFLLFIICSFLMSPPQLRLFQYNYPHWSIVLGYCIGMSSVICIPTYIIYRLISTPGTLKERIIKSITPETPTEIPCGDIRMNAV
T2 sequence (P34969 whole entry): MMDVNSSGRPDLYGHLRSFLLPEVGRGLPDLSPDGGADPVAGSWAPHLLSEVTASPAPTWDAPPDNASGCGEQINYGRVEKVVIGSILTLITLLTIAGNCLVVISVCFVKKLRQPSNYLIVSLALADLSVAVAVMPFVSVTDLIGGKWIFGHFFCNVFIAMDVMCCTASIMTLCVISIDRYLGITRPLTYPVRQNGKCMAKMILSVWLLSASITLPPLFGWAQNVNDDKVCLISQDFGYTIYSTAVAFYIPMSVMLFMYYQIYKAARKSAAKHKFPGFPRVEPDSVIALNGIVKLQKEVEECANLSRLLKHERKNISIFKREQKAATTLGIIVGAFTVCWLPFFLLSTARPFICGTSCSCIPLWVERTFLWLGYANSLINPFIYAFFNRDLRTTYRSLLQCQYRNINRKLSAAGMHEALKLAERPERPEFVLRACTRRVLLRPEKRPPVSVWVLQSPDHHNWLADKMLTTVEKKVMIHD
Sequence of Sodium-dependent serotonin transporter (P31652 whole entry): as the sequence (P31652 whole entry) above

| SMILES | inhibition [2] | inhibition [3] | inhibition [4] | also measured |
| --- | --- | --- | --- | --- |
| COc1ccc2c(c1)[C@]13CCCC[C@@H]1[C@H](C2)N(C)CC3 [DEXTROMETHORPHAN] | – | – | – | microsomal CLint at 1 µM [1]: 31 µL/min/mg |
| Fc1ccc(OCCN2CCC(CCc3c[nH]c4ccc(F)cc34)CC2)c(-c2ccccc2)c1 | 54.3% | 94.3% | 99.8% | – |
| Fc1ccc(OCCCN2CCC(Cc3c[nH]c4ccc(F)cc34)CC2)c(-c2ccccc2)c1 | 81.9% | 86.4% | 102% | – |
| Fc1ccc(-c2cc(F)ccc2OCCN2CCC(c3c[nH]c4ccc(F)cc34)CC2)cc1 | 97.4% | 86.5% | 90.6% | – |
| Cc1ccc(-c2cc(F)ccc2OCCN2CCC(c3c[nH]c4ccc(F)cc34)CC2)cc1 | 94.5% | 86.2% | 38.9% | – |
| Fc1cccc(-c2cc(F)ccc2OCCN2CCC(c3c[nH]c4ccc(F)cc34)CC2)c1 | 95.9% | 91% | 94.3% | pKi [5]: 7.77; pKi [6]: 7.46; pIC50 [7]: 7.07; half-life at 1 µM [8]: 22.9 min; microsomal CLint at 1 µM [9]: 60.4 µL/min/mg; half-life at 1 µM [10]: 61.4 min; microsomal CLint at 1 µM [1]: 22.6 µL/min/mg; Activity [11]: 20%; Activity [12]: 6%; Activity [13]: 27%; Activity [14]: 8%; Activity [15]: 2%; Activity [16]: 17% |
| Fc1ccc(OCCN2CCC(c3c[nH]c4ccc(F)cc34)CC2)c(-c2ccccc2)c1 | 94.2% | 90.4% | 96.3% | pKi [5]: 7.92; pKi [6]: 7.60; pIC50 [7]: 6.75; half-life at 1 µM [8]: 34.5 min; microsomal CLint at 1 µM [9]: 40.2 µL/min/mg; half-life at 1 µM [10]: 61.5 min; microsomal CLint at 1 µM [1]: 22.5 µL/min/mg; Activity [11]: 17%; Activity [12]: 8%; Activity [13]: 22%; Activity [14]: 10%; Activity [15]: 22%; Activity [16]: 24% |
| Fc1ccc(OCCCN2CCC(c3c[nH]c4ccc(F)cc34)CC2)c(-c2ccccc2)c1 | 97.7% | 76.1% | 87% | – |
| Fc1ccc(OCCN2CCC(c3c[nH]c4ccc(F)cc34)CC2)c(-c2ccc(Cl)cc2)c1 | 95% | 80.3% | 27.3% | – |
| Fc1ccc(OCCN2CCC(c3c[nH]c4ccc(F)cc34)CC2)c(-c2ccccc2F)c1 | 97.8% | 88.7% | 97.1% | – |
| Cc1ccc(Sc2ccccc2N2CCNCC2)c(C)c1 [VORTIOXETINE] | – | 92.5% | 101% | microsomal CLint at 1 µM [1]: 6.5 µL/min/mg; Activity [13]: 52%; Activity [16]: 48% |
| Fc1ccc(OCCN2CCC(Cc3c[nH]c4ccc(F)cc34)CC2)c(-c2ccccc2)c1 | 72.3% | 97.2% | 101% | – |
| COc1ccc(-c2cc(F)ccc2OCCN2CCC(c3c[nH]c4ccc(F)cc34)CC2)cc1 | 98.7% | 95.9% | 12.3% | – |
| Fc1ccc2[nH]cc(C3CCN(CCOc4ccc(F)c(-c5ccccc5)c4)CC3)c2c1 | 96.9% | 54.2% | 66.6% | – |
| N#Cc1ccc(-c2cc(F)ccc2OCCN2CCC(c3c[nH]c4ccc(F)cc34)CC2)cc1 | 97.5% | 95.8% | 63% | – |
